The results in this text go back to ChEMBL document CHEMBL4229440, “Novel amino acid-substituted diphenylpyrimidine derivatives as potent BTK inhibitors against B cell lymphoma cell lines” (Bioorg Med Chem, 2018).

The term IC50 denotes the concentration needed to halve the response being measured.

In data set [1] the test system is Raji. Nature of the data set: Antiproliferative activity against human Raji cells after 72 hrs by CCK8 assay. It counts as functional, cell-based. For orientation: Tetrazolium assays rely on reduction of a dye to a coloured formazan, in cell work by metabolically active cells.
For data set [2], the system named is Ramos. Nature of the data set: Antiproliferative activity against human Ramos cells after 72 hrs by CCK8 assay. Format: functional, cell-based.
In data set [3] the target is Epidermal growth factor receptor (Homo sapiens, UniProt P00533, T790M). The data set is described as follows: Inhibition of recombinant human N-terminal GST-tagged EGFR T790M mutant (695-end residues) expressed in baculovirus infected Sf9 cells using poly (4:1 Glu, Tyr) peptide as substrate after 60 mins by ADP-Glo assay. Put shortly:
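ADP-Glo luminescent kinase assay in 1× kinase buffer with compounds at 0.1 to 1000 nM. The kinase reaction ran 60 min at room temperature, then ADP-Glo reagent stopped it and depleted ATP (40 min, RT). Detection reagent converted ADP to ATP for luciferase read-out (30 min, RT). IC50 came from curve fitting.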
A general note: ADP-Glo turns the ADP formed in a reaction into a luminescent signal.

The target of data set [4] is T1, Tyrosine-protein kinase JAK3 (Homo sapiens, UniProt P52333).
T1 sequence (P52333 whole entry): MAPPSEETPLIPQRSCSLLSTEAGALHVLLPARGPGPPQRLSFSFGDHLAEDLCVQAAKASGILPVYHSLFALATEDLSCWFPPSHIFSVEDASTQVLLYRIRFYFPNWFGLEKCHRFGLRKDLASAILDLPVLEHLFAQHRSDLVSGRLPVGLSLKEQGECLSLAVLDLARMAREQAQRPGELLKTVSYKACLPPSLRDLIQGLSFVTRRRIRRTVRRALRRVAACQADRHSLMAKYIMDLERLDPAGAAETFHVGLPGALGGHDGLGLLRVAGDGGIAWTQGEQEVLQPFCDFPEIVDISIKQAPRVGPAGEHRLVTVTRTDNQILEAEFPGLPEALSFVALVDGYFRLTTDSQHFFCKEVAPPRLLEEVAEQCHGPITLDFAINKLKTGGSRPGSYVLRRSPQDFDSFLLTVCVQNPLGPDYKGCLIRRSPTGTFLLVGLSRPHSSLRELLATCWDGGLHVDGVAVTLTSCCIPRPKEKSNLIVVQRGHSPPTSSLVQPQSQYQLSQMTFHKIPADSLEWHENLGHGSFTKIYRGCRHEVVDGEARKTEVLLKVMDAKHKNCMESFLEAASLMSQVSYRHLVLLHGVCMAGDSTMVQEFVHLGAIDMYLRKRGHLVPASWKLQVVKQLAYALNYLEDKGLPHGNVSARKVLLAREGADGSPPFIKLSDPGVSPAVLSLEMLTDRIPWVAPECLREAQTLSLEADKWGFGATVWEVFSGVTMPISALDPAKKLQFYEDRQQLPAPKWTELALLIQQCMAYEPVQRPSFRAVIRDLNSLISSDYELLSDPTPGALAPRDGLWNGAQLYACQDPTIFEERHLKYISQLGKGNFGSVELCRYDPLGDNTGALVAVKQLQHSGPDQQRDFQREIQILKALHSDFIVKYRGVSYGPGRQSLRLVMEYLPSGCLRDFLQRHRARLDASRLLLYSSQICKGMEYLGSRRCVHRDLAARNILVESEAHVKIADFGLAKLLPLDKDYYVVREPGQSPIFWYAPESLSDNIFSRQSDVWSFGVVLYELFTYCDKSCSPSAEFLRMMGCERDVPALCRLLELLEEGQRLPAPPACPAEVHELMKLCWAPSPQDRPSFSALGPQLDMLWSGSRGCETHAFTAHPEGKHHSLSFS
The data set is described as follows: Inhibition of recombinant human N-terminal GST-tagged JAK3 (781-end residues) expressed in baculovirus infected Sf9 cells using poly (4:1 Glu, Tyr) peptide as substrate after 60 mins by ADP-Glo assay. In a few lines:
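ADP-Glo luminescent kinase assay with commercial JAK3 kinase enzyme system, in 1× kinase buffer, compounds at 0.1–1000 nM. The kinase reaction ran for 60 min at room temperature, followed by ADP-Glo reagent for 40 min to stop the reaction and deplete ATP, then detection reagent for 30 min. Luminescence was read and curves were fitted to give IC50.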

Data set [5] deals with NAMALVA. Nature of the data set: Antiproliferative activity against human NAMALWA cells after 72 hrs by CCK8 assay. It counts as functional, cell-based. Put shortly:
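Cells seeded 3,000/well in RPMI-1640 with 10% FBS at 37 °C, 5% CO2, for 4 h, then exposed to compound for 72 h. Concentrations 1.25 to 40 µM, each in five replicates. Cell number set to give an absorbance of 0.5–1.2 at 450 nm. CCK-8 read-out at 450 nm; IC50 fitted by curve fitting; values are the mean of at least three separate experiments.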

For data set [6], the target named is T2, Tyrosine-protein kinase BTK (Homo sapiens, UniProt Q06187). The data set is described as follows: Inhibition of full length recombinant human N-terminal His-tagged BTK expressed in baculovirus infected Sf9 cells using poly (4:1 Glu, Tyr) peptide as substrate after 60 mins by ADP-Glo assay.
Data set [7] has as its system NAMALVA. The data set is described as follows: Induction of apoptosis in human NAMALWA cells assessed as necrotic cells at 1 uM after 48 hrs by Annexin V-FITC/propidium iodide staining based flow cytometry (reference value: 4.05%). Format: functional. A general note: In flow cytometry, cells or beads pass a laser one at a time.
For data set [8], the system named is Raji. The data set is described as follows: Potency index, ratio of ibrutinib IC50 to compound IC50 for antiproliferative activity against human Raji cells. It counts as functional.
Data set [9] deals with NAMALVA. The data set is described as follows: Induction of apoptosis in human NAMALWA cells assessed as necrotic cells at 2 uM after 48 hrs by Annexin V-FITC/propidium iodide staining based flow cytometry (reference value: 4.05%). It counts as functional.
Data set [10] concerns NAMALVA. The data set is described as follows: Induction of apoptosis in human NAMALWA cells assessed as early apoptotic cells at 1 uM after 48 hrs by Annexin V-FITC/propidium iodide staining based flow cytometry (reference value: 0%). It counts as functional.
For data set [11], the target named is T2, Tyrosine-protein kinase BTK. Nature of the data set: Inhibition of BTK phosphorylation in human NAMALWA cells after 48 hrs by Western blot method. It counts as cell-based. In a few lines:
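NAMALWA cells were treated at 1, 5 and 10 µM for 48 h and lysed; lysates were cleared at 14,000 g for 15 min at 4 °C. 50 µg protein was resolved on 8–12% SDS-PAGE and transferred to PVDF. The membrane was blocked in 5% skim milk for 2 h at room temperature, then probed overnight at 4 °C for BTK and p-BTK. Detection was by ECL.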

The subject of data set [12] is PBMC. Nature of the data set: Cytotoxicity against human PBMC assessed as morphological changes at 5 to 20 uM after 24 hrs by acridine orange/ethidium bromide staining based phase contrast microscopic method. It counts as cell-based. In a few lines:
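PBMC were isolated from a healthy adult 's venous blood (ACD anticoagulant) by Lymphoprep density separation, washed in PBS and seeded at 200,000–250,000 cells/well. Treated in RPMI-1640 with 10% FBS at 37 °C, 5% CO2, for 24 h, with five replicates per concentration. Morphology was checked by phase-contrast microscopy and AO/EB staining; live cells were counted manually in a counting chamber.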

Data set [13] relates to NAMALVA. The data set is described as follows: Induction of apoptosis in human NAMALWA cells assessed as early apoptotic cells at 2 uM after 48 hrs by Annexin V-FITC/propidium iodide staining based flow cytometry (reference value: 0%). Format: functional.
Data set [14] deals with NAMALVA. The data set is described as follows: Induction of apoptosis in human NAMALWA cells assessed as morphological changes at 5 uM by acridine orange/ethidium bromide staining based phase contrast microscopic assay. It counts as functional, cell-based.
Data set [15] concerns NAMALVA. The data set is described as follows: Potency index, ratio of ibrutinib IC50 to compound IC50 for antiproliferative activity against human NAMALWA cells. Format: functional.
In data set [16] the test system is NAMALVA. Nature of the data set: Induction of apoptosis in human NAMALWA cells assessed as late apoptotic cells at 2 uM after 48 hrs by Annexin V-FITC/propidium iodide staining based flow cytometry (reference value: 0%). Format: functional.
Data set [17] has as its system NAMALVA. Nature of the data set: Induction of apoptosis in human NAMALWA cells assessed as late apoptotic cells at 5 uM after 48 hrs by Annexin V-FITC/propidium iodide staining based flow cytometry (reference value: 0%). Format: functional.
The test system of data set [18] is NAMALVA. The data set is described as follows: Induction of apoptosis in human NAMALWA cells assessed as late apoptotic cells at 1 uM after 48 hrs by Annexin V-FITC/propidium iodide staining based flow cytometry (reference value: 0%). Format: functional.
Data set [19] has as its system NAMALVA. Nature of the data set: Induction of apoptosis in human NAMALWA cells assessed as early apoptotic cells at 5 uM after 48 hrs by Annexin V-FITC/propidium iodide staining based flow cytometry (reference value: 0%). It counts as functional.
Data set [20] deals with NAMALVA. The data set is described as follows: Induction of apoptosis in human NAMALWA cells assessed as necrotic cells at 5 uM after 48 hrs by Annexin V-FITC/propidium iodide staining based flow cytometry (reference value: 4.05%). Format: functional.

The source made the active and inactive calls. The calls are words filed in the database; no cut-off is given here.

T2 sequence (Q06187 whole entry): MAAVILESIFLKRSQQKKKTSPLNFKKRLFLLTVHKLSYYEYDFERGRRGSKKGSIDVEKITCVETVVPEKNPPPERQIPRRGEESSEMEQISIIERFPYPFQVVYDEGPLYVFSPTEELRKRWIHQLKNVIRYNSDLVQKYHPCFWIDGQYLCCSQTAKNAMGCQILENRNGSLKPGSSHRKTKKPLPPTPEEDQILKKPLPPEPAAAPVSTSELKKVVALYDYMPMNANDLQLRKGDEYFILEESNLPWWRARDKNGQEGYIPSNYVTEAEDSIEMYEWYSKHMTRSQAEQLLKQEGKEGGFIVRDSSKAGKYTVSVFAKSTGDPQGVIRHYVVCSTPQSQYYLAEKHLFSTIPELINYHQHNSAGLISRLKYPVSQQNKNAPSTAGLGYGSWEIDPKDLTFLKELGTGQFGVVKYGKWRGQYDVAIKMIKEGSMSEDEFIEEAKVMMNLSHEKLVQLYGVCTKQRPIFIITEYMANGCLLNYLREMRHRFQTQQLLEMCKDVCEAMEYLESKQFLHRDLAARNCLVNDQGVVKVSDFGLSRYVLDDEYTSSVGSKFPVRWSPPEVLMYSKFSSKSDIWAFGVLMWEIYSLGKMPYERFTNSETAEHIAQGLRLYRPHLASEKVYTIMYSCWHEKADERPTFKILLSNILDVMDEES
Epidermal growth factor receptor, sequence (P00533 25-1210 T790M limits assumed): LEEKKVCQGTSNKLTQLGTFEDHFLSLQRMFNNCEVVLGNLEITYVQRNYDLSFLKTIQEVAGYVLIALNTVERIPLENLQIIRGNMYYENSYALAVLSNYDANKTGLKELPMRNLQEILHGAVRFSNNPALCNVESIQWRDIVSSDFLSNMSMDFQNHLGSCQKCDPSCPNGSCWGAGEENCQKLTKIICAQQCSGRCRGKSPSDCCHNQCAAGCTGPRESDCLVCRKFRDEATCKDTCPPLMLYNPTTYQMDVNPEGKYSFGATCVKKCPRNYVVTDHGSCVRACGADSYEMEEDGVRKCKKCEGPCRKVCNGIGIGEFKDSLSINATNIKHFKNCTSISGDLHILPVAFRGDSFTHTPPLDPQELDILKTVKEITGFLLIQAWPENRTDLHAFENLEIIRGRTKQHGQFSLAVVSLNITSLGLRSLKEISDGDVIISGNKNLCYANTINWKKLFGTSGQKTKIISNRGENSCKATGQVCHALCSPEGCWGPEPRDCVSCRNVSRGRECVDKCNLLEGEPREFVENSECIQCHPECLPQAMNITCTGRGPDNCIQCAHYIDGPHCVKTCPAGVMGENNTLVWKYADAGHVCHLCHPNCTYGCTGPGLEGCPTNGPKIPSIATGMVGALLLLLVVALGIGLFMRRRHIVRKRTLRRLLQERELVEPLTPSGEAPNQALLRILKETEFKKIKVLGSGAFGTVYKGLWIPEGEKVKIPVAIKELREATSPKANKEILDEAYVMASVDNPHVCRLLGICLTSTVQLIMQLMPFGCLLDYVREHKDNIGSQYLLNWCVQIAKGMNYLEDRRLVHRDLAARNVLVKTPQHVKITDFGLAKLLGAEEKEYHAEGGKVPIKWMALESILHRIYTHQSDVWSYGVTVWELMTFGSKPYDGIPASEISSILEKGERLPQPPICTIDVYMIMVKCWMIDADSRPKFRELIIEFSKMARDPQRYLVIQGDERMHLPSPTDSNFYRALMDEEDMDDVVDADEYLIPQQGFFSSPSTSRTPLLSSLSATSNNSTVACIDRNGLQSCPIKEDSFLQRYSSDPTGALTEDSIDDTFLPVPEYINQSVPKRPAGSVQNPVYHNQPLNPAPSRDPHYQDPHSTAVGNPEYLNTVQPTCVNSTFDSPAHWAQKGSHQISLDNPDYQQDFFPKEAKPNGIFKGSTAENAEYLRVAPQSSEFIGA

As for `C=CC(=O)Nc1cccc(Nc2nc(Nc3ccc(OCC(=O)NC(C)C(=O)OC)cc3)ncc2Cl)c1` (stereo not drawn), the IC50 in data set [1] is 25.2 µM; in [2] it was 40.8 µM; in data set [3], > 0.1 µM; in [4], > 0.5 µM; in data set [5], 29.3 µM; in [6] it was 0.0087 µM.

In the case of `C=CC(=O)Nc1cccc(Nc2nc(Nc3ccc(OCC(=O)N4CCCC4C(=O)OC)cc3)ncc2Cl)c1` (stereo not drawn), the IC50 in data set [1] was 6.7 µM; in data set [2] it was 19.7 µM; in data set [3], > 0.1 µM; in [4], 0.196 µM; in [5], 4.8 µM; in data set [6] it was 0.0087 µM. The Activity was 0.92% in data set [7]; 0.82% in data set [9]; 4.94% in data set [10]; “Non-Toxic” in data set [12]; 6.96% in data set [13]; 7.43% in [16]. The Activity is on record as 13.33% in data set [17], 5.83% in data set [18], 8.75% in data set [19] and 1.67% in [20]. The “Ratio IC50” value in data set [8] worked out at 3; in data set [15], 4. Further, the inhibition result in [11] was “Dose-dependent effect”. For the same compound, the result in data set [14] was Active.

Consider `C=CC(=O)Nc1cccc(Nc2nc(Nc3ccc(OCC(=O)NCC(=O)O)cc3)ncc2Cl)c1`, for which the IC50 was > 40 µM in data set [1]; > 40 µM in [2]; > 0.1 µM in data set [3]; > 0.5 µM in data set [4]; > 40 µM in data set [5]; 0.0112 µM in data set [6].

Turning to `C=CC(=O)Nc1cccc(Nc2nc(Nc3ccc(OCC(=O)NCC(=O)OC)cc3)ncc2Cl)c1`, the IC50 in data set [1] was 18 µM; in data set [2], 20.9 µM; in data set [3] it was > 0.1 µM; in [4], 0.496 µM; in data set [5], 16.9 µM; in data set [6], 0.0065 µM.

Consider `C=CC(=O)N1CCC[C@@H](n2nc(-c3ccc(Oc4ccccc4)cc3)c3c(N)ncnc32)C1` [IBRUTINIB], for which the IC50 in data set [5] was found to be 19.6 µM. Besides, the result in data set [14] was Active. The Activity is listed as 5.75% in data set [17], 4.06% in [19] and 0.73% in [20].
